According to ChEMBL document CHEMBL4425095, “Novel Cephalosporins Selectively Active on Nonreplicating Mycobacterium tuberculosis” (J Med Chem, 2016):
Converted amounts (≈) assume the structure as drawn. The source made the active and inactive calls. The rule behind the calls is not given here.

How the values were obtained:
[1] = Cytotoxicity against human HepG2 cells assessed as reduction in cell viability after 2 days by Celltiter-Glo reagent based assay; conditions: read-out: LD50
Procedure, shortened: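 HepG2 cells in DMEM with 10% FBS, pyruvate, glutamine and nonessential amino acids. Seeded at 3000 cells/well and exposed 2 days to compound or vehicle (≤1% DMSO final). Reported as LD50.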

[2] = test system: Mycobacterium tuberculosis; assay: Bactericidal activity against wild-type non-replicating Mycobacterium tuberculosis H37Rv multi-stress model at 0.1 to 100 ug/ml incubated for 7 days measured at OD580 = 0.01 by charcoal agar resazurin assay; assay type: functional, organism-based
[3] = test system: Mycobacterium tuberculosis; assay: Bactericidal activity against wild-type replicating Mycobacterium tuberculosis H37Rv assessed as reduction in CFU in presence of beta-lactamase inhibitor clavulanate; assay type: functional, organism-based
[4] = Stability in pH 7.4 phosphate buffer solution assessed as parent compound remaining at 5 to 50 ug/ml at 37 degC measured every 12 hrs up to 144 hrs by LC-MS analysis; assay type: physicochemical
Procedure, shortened: (§1)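 Compound at 50 μg/mL in cell-free PBS pH 7.4, or nonreplicating medium pH 5.0 (BSA, tyloxapol, lysine, pantothenate omitted) with or without 0.5 mM NaNO2. Poorly soluble compounds at 5 μg/mL in 50:50 acetonitrile mixtures, pH readjusted to 5.0.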

[5] = Stability in pH 5 non-replicating medium containing 0.5 mM NaNO2 assessed as parent compound remaining at 5 to 50 ug/ml at 37 degC measured every 12 hrs up to 144 hrs by LC-MS analysis; assay type: physicochemical; conditions: buffer; procedure, shortened: as §1
[6] = Stability in pH 5 non-replicating medium assessed as parent compound remaining at 5 to 50 ug/ml at 37 degC measured every 12 hrs up to 144 hrs by LC-MS analysis; assay type: physicochemical; conditions: buffer; procedure, shortened: as §1
[7] = test system: Mycobacterium tuberculosis; assay: Bactericidal activity against wild-type non-replicating Mycobacterium tuberculosis H37Rv at 1 to 100 ug/ml incubated for 7 days measured at OD580 = 0.1 in presence of 1 mM NaNO2; assay type: functional, organism-based
Procedure, shortened: (§2)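 Wild-type H37Rv resuspended at OD580 0.1 in nonreplicating medium with NaNO2 at 0–1 mM, one plate per nitrite level. Exposed to compound for 7 days, then standard outgrowth assay to estimate survivors.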

[8] = test system: Mycobacterium tuberculosis; assay: Bactericidal activity against wild-type non-replicating Mycobacterium tuberculosis H37Rv at 1 to 100 ug/ml incubated for 7 days measured at OD580 = 0.1 in presence of up to 0.5 mM NaNO2; assay type: functional, organism-based; procedure, shortened: as §2

Q: For `CC1=CS[C@@H]2[C@H](NC(=O)COc3ccccc3)C(=O)N2[C@H]1CO`, which CC50 at 48 h [1] is on record?
A: Its CC50 at 48 h is greater than 100 µg/mL.

Q: Which CC50 at 48 h [1] does the source give for `C#CCOC(=O)C1=C(C)CS[C@@H]2[C@H](NC(=O)CCc3ccc(Cl)cc3)C(=O)N12` here?
A: The CC50 at 48 h was greater than 100 µg/mL.

Q: Which CC50 at 48 h [1] does the source give for `CC1=C(c2nc(C)no2)N2C(=O)[C@@H](NC(=O)Cc3ccc(Cl)cc3)[C@H]2SC1` here?
A: The CC50 at 48 h was greater than 100 µg/mL.

Q: For `CC1=C(c2nc(C)no2)N2C(=O)[C@@H](NC(=O)Cc3ccc(Cl)c(Cl)c3)[C@H]2SC1`, which CC50 at 48 h [1] is on record?
A: Its CC50 at 48 h is 18.9 µg/mL (≈ 42.9 µM).

Q: Which CC50 at 48 h [1] does the source give for `CCCOC(=O)C1=C(C)CS[C@@H]2[C@H](NC(=O)COc3ccc(Cl)cc3)C(=O)N12` here?
A: Its CC50 at 48 h is 49.2 µg/mL (≈ 116 µM).

Q: Which CC50 at 48 h [1] does the source give for `CCCc1noc(C2=C(C)CS[C@@H]3[C@H](NC(=O)c4ccc(Cl)cc4)C(=O)N23)n1` here?
A: The CC50 at 48 h was greater than 100 µg/mL.

Q: And the Activity [2]?
A: Its Activity is “Active”.

Q: With `CCCc1noc(C2=C(C)CS[C@@H]3[C@H](NC(=O)CCc4ccc(Cl)cc4)C(=O)N23)n1` as the compound, how does the CC50 at 48 h [1] read?
A: The CC50 at 48 h was greater than 100 µg/mL.

Q: For `CCCc1noc(C2=C(C)CS[C@@H]3[C@H](NC(=O)CCc4ccccc4Cl)C(=O)N23)n1`, which CC50 at 48 h [1] is on record?
A: Its CC50 at 48 h is greater than 100 µg/mL.

Q: Which CC50 at 48 h [1] does the source give for `CCCOC(=O)C1=C(C)CS[C@@H]2[C@H](NC(=O)CCc3ccccc3)C(=O)N12` here?
A: The CC50 at 48 h was greater than 100 µg/mL.

Q: For `COC(=O)C1=C(C)CS[C@@H]2[C@H](NC(=O)[C@H](N)c3ccccc3)C(=O)N12`, which CC50 at 48 h [1] is on record?
A: The CC50 at 48 h was greater than 100 µg/mL.

Q: For `CC1=C(C(=O)OCc2ccccc2)N2C(=O)[C@@H](NC(=O)COc3ccc(Cl)cc3)[C@H]2SC1`, which CC50 at 48 h [1] is on record?
A: The CC50 at 48 h was greater than 100 µg/mL.

Q: With `C#CCOC(=O)C1=C(C)CS[C@@H]2[C@H](NC(=O)COc3ccc(Cl)cc3)C(=O)N12` as the compound, how does the CC50 at 48 h [1] read?
A: Its CC50 at 48 h is 63.4 µg/mL (≈ 151 µM).

Q: With `CCCOC(=O)C1C(C)=CS[C@@H]2[C@H](NC(=O)CCc3ccc(OC)cc3)C(=O)N12` (stereo partly drawn) as the compound, how does the CC50 at 48 h [1] read?
A: Its CC50 at 48 h is greater than 100 µg/mL.

Q: Which CC50 at 48 h [1] does the source give for `CCCc1noc(C2=C(C)CS[C@@H]3[C@H](NC(=O)CCc4ccc(OC)cc4)C(=O)N23)n1` here?
A: Its CC50 at 48 h is greater than 100 µg/mL.

Q: And the Activity [2]?
A: Its Activity is “Active”.

Q: Which CC50 at 48 h [1] does the source give for `COC(=O)C1=C(C)CS[C@@H]2[C@H](NC(=O)CCc3ccc(OC)cc3)C(=O)N12` here?
A: Its CC50 at 48 h is greater than 100 µg/mL.

Q: With `CC1=C(c2nc(C)no2)N2C(=O)[C@@H](NC(=O)COc3ccc(Cl)cc3)[C@H]2SC1` as the compound, how does the CC50 at 48 h [1] read?
A: The CC50 at 48 h was 19.5 µg/mL (≈ 46.4 µM).

Q: And the Activity [2]?
A: The Activity was “Active”.

Q: Which CC50 at 48 h [1] does the source give for `CCCc1noc(C2=C(C)CS[C@@H]3[C@H](NC(=O)Cc4ccc(C)cc4)C(=O)N23)n1` here?
A: Its CC50 at 48 h is greater than 100 µg/mL.

Q: With `CCCOC(=O)C1=C(C)CS[C@@H]2[C@H](NC(=O)CCc3ccc(OC)cc3)C(=O)N12` as the compound, how does the CC50 at 48 h [1] read?
A: Its CC50 at 48 h is greater than 100 µg/mL.

Q: For `CCCOC(=O)C1=C(C)CS[C@@H]2[C@H](NC(=O)[C@H](N)c3ccccc3)C(=O)N12`, which CC50 at 48 h [1] is on record?
A: Its CC50 at 48 h is greater than 100 µg/mL.

Q: For `COC(=O)C1=C(C)CS[C@@H]2[C@H](NC(=O)CCc3ccccc3)C(=O)N12`, which CC50 at 48 h [1] is on record?
A: The CC50 at 48 h was greater than 100 µg/mL.

Q: Which CC50 at 48 h [1] does the source give for `CCCc1noc(C2=C(C)CS[C@@H]3[C@H](NC(=O)Cc4ccc(OC)cc4)C(=O)N23)n1` here?
A: Its CC50 at 48 h is 72.4 µg/mL (≈ 169 µM).

Q: With `CCCOC(=O)N[C@@H]1C(=O)N2C(C(=O)OCCC)=C(C)CS[C@H]12` as the compound, how does the CC50 at 48 h [1] read?
A: Its CC50 at 48 h is greater than 100 µg/mL.

Q: And the Activity [3]?
A: The Activity was “inactive”.

Q: What about the Stability [4] of the same compound?
A: Its Stability is 80%.

Q: What about the Stability [5] of the same compound?
A: Its Stability is 100%.

Q: What about the Stability [6] of the same compound?
A: The Stability was 100%.

Q: With `CCOC(=O)C1=C(C)CS[C@@H]2[C@H](NC(=O)CCc3ccc(OC)cc3)C(=O)N12` as the compound, how does the CC50 at 48 h [1] read?
A: The CC50 at 48 h was greater than 100 µg/mL.

Q: What about the Activity [2] of the same compound?
A: The Activity was “Active”.

Q: Which CC50 at 48 h [1] does the source give for `CCCc1noc(C2=C(C)CS[C@@H]3[C@H](NC(=O)Cc4ccc(Cl)cc4)C(=O)N23)n1` here?
A: The CC50 at 48 h was 20.6 µg/mL (≈ 47.6 µM).

Q: For `COC(=O)C1=C(C)CS[C@@H]2[C@H](NC(=O)COc3ccc(Cl)cc3)C(=O)N12`, which CC50 at 48 h [1] is on record?
A: Its CC50 at 48 h is greater than 100 µg/mL.

Q: With `COc1ccc(CC(=O)N[C@@H]2C(=O)N3C(c4nc(C)no4)=C(C)CS[C@H]23)cc1` as the compound, how does the CC50 at 48 h [1] read?
A: Its CC50 at 48 h is greater than 100 µg/mL.

Q: Which CC50 at 48 h [1] does the source give for `CCCOC(=O)C1=C(C)CS[C@@H]2[C@H](NC(=O)COc3ccc(OC)cc3)C(=O)N12` here?
A: Its CC50 at 48 h is greater than 100 µg/mL.

Q: Which CC50 at 48 h [1] does the source give for `CCCCOC(=O)C1=C(C)CS[C@@H]2[C@H](NC(=O)COc3ccc(Cl)cc3)C(=O)N12` here?
A: Its CC50 at 48 h is greater than 100 µg/mL.

Q: Which CC50 at 48 h [1] does the source give for `CCOC(=O)C1=C(C)CS[C@@H]2[C@H](NC(=O)COc3ccccc3)C(=O)N12` here?
A: Its CC50 at 48 h is greater than 100 µg/mL.

Q: Which CC50 at 48 h [1] does the source give for `COC(=O)C1=C(C)CS[C@@H]2[C@H](NC(=O)COc3ccccc3)C(=O)N12` here?
A: The CC50 at 48 h was greater than 100 µg/mL.

Q: Which CC50 at 48 h [1] does the source give for `CCCc1noc(C2=C(C)CS[C@@H]3[C@H](NC(=O)COc4ccc(Cl)cc4)C(=O)N23)n1` here?
A: The CC50 at 48 h was 64.3 µg/mL (≈ 143 µM).

Q: What about the Activity [2] of the same compound?
A: The Activity was “Active”.

Q: With `CO[C@H]1/C=C/O[C@@]2(C)Oc3c(C)c(O)c4c(O)c(c(/C=N/N5CCN(C)CC5)c(O)c4c3C2=O)NC(=O)/C(C)=C\C=C\[C@H](C)[C@H](O)[C@@H](C)[C@@H](O)[C@@H](C)[C@H](OC(C)=O)[C@@H]1C` as the compound, how does the Activity [7] read?
A: Its Activity is “Active”.

Q: What about the Activity [8] of the same compound?
A: Its Activity is “inactive”.

Q: With `CCCCOc1ccc(CCC(=O)N[C@@H]2C(=O)N3C(c4nc(CCC)no4)=C(C)CS[C@H]23)cc1` as the compound, how does the CC50 at 48 h [1] read?
A: The CC50 at 48 h was greater than 100 µg/mL.
